Screening data (PubChem)
hiPSC survival: hiPSC single-cell survival enhancement | AID 602274 | 360,000 compounds, 0.044% hits | survival enhancement, % at 20 µM | ATPlite luminescence; 100% = ROCK inhibitor wells, 0% = DMSO; in the data active means survival enhancement above about 18%;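 further: cells exposed to compounds for 16 hours before the ATP read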
SENP1 inh: blocks the human SENP1 SUMO protease catalytic domain; recombinant SENP1 catalytic domain, CyPet-SUMO1-YPet FRET cleavage; inhibition, % at 10 µM; 360,000 compounds, 0.21% hits; AID 624204;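 active means inhibition at least 30% at 10 µM, raw YFP signal under a set limit, fluorescence ratio 0.5 to 1.5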;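 further: 0% = enzyme with DMSO and 100% = no enzyme wells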
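Assay system – human recombinant His6-tagged SENP1 catalytic domain enzyme · Input – SENP1 enzyme, 20 pM final · Buffer or medium – Tris pH 8 buffer plus EDTA, NaCl, BME, BSA, NP40, catalase · Schedule – 50 min reaction at room temperature · Technique – FRET read of cyan and yellow fluorescence · Control set – no-enzyme wells low, DMSO-plus-enzyme wells high control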
FAS-TE inh: FAS thioesterase (human) inhibition; recombinant FAS-TE, OMFH fluorogenic substrate, fluorescence endpoint; 360,000 compounds, 0.67% hits; AID 602261; inhibition, % at 15 µM; P49327;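 active means compounds whose normalised, plate-corrected inhibition of enzyme fluorescence in the single-dose primary screen is 50% or more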;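 further: 0% = DMSO with enzyme and 100% = substrate without enzyme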
ABCB6 inh 2: blocks the human ABCB6 transporter | Q9NP58 | K562-ABCB6 porphyrin accumulation, flow cytometry, 1 h; stronger effect = lower value | fluorescence ratio to DMSO, % at 10 µM | 360,000 compounds, 0.19% hits;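 active means fluorescence ratio to DMSO below 75%, the collection mean minus 3 SD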;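 further: signal is porphyrin accumulated inside mitochondria; 100% equals median channel fluorescence of DMSO control wells; lower ratio means ABCB6 inhibition with less porphyrin fluorescence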
Target sequence (Q9NP58 whole entry, looked up): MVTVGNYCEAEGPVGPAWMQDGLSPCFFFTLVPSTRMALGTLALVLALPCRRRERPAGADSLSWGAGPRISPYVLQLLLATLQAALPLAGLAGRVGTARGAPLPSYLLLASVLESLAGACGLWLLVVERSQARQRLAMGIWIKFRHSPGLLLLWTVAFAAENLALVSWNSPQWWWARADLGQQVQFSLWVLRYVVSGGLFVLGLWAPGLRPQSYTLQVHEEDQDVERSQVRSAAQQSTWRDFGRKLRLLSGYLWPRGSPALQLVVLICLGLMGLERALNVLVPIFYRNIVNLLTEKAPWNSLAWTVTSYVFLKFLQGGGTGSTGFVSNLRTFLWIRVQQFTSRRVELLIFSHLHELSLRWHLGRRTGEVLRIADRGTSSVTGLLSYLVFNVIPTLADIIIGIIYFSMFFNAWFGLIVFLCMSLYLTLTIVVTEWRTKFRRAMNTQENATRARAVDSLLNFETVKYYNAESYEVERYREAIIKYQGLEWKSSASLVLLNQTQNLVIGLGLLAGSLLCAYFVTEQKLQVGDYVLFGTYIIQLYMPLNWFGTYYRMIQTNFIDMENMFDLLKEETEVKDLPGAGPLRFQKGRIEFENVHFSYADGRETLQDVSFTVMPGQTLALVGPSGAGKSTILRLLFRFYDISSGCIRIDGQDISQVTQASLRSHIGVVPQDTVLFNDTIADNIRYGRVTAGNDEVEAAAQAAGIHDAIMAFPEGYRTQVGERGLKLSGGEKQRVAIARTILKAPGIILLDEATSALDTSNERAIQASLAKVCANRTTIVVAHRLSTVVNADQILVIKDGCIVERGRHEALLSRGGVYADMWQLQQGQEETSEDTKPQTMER
Starred values were filed as active, the others as inactive; i = inactive. Only some compounds are listed: those with a hit (about 1.1% of all), similar ones and a draw of the others.

SMILES | hiPSC survival | SENP1 inh | FAS-TE inh | ABCB6 inh 2
COc1ccc(N2CSC3=C(C#N)C(c4cc(OC)ccc4OC)CC(=O)N3C2)c(OC)c1 (stereo not drawn) | 0 | -91 | -8 | 74*
CC(C)C[C@@H](CN)NC(=O)c1nc[nH]c1C(=O)N[C@@H](C)C(=O)CNC[C@H](C)NC(=O)c1nc[nH]c1C(=O)N[C@@H](C)C(=O)O | -1 | -3 | -11 | 105
O=C(NC1(C(=O)NC2CCCC2)CCCCC1)c1ccc2c(c1)OCO2 | -2 | -1 | -5 | 69*
Cc1sc(-c2ccccn2)nc1OC(=O)c1ccc(Cl)c(Cl)c1 | 19* | 3 | 8 | 97
CC(=O)NN1C(=O)/C(=C/c2ccc(Br)o2)SC1=S | 0 | 43* | -5 | 109
C[C@@H](NC(=O)[C@@H]1Cc2ccccc2CN1)C(=O)Nc1ccc2c(c1)OCO2 | 26* | -2 | -5 | 106
CCn1c(SCC(=O)NC2CCCC2)nnc1C(C)NC(=O)c1ccccc1Br (stereo not drawn) | 0 | 1 | -2 | 102
COc1ccc(C(C#N)c2ccc(=O)[nH]n2)cc1 (stereo not drawn) | -1 | 2 | -9 | 102
CC1=C(C(=O)N(C)C)CC(CC(=O)NCCc2ccccn2)C(=O)N1CCCN1CCCC1=O (stereo not drawn) | 1 | 1 | -8 | 96
Cc1ccc2oc(=O)n(CC(=O)OCCC(C)C)c2c1 | -1 | 2 | 6 | 96
Cc1ccc2cc3cc(C(=O)NCCCN4CC(C)CC(C)C4)oc3nc2c1 (stereo not drawn) | 0 | -6 | -4 | 100
CC(=O)Nc1ccc(C(=O)NCC2CCCCC2)cc1 | -1 | -2 | -6 | 99
CC(C)(C)OC(=O)NCCCC[C@H](NC(=O)c1[nH]cnc1C(=O)Nc1ccc(Cl)cc1)C(=O)OC(C)(C)C | 5 | 1 | 76* | 100
O=C(Nc1ccc(C(=O)O)cc1)/C(=C\c1ccc(F)cc1)NC(=O)c1ccco1 | 0 | 2 | -2 | 103
COC(=O)C1=C(C(=O)OC)[C@@H]2N(C)c3ccccc3[C@@]23C[C@@H](CO)N(C(=O)NCCBr)C3=N1 | 0 | 0 | 52* | 94
CC(OC(=O)c1ccc(S(=O)(=O)N2CCCCC2)cc1)C(=O)Nc1ccc(C(N)=O)cc1 (stereo not drawn) | 40* | 2 | -11 | 105
Cc1ccc(S(=O)(=O)N/N=C2/CCCCC2C2CCCCC2)cc1[N+](=O)[O-] (stereo not drawn) | 0 | 2 | 31 | 98
Cn1c(=O)cc(OCCCC(=O)Nc2cccc(Cl)c2)c2ccccc21 | 21* | 1 | -3 | 98
CCN(C[C@H]1N[C@@](Cc2ccccc2)(C(=O)OC)[C@H]2C(=O)N(C)C(=O)[C@@H]12)S(=O)(=O)c1ccccc1 | 1 | 0 | 3 | 97
C[C@]12CCC[C@H](O1)c1c(cc3c(c1O)C(=O)c1c(O)cc(O)cc1C3=O)O2 | -1 | 31* | 10 | 571
COc1ccc(/C=C2\SC(=S)NC2=O)cc1OS(=O)(=O)c1ccc(NC(C)=O)cc1 | 0 | -1 | 12 | 95
Cc1[nH]n(-c2ccccc2)c(=O)c1/C=N/NC(=O)c1cccc([N+](=O)[O-])c1 | 0 | 0 | 30 | 94
CC1(C)CC(=O)/C(=C\c2cccc([N+](=O)[O-])c2)C(C)(C)N1 | 36* | 1 | -2 | 99
CC1CCC(=NNS(=O)(=O)c2ccc([N+](=O)[O-])cc2)CC1 (stereo not drawn) | -2 | 2 | 58* | 87
Cc1cccc(N2C(=O)N3[C@H](c4ccc(Cl)cc4)[C@@H]4C(=O)N(C5CCCCC5)C(=O)[C@@H]4[C@]3(Cc3ccc(Cl)cc3)C2=O)c1 | -3 | 5 | 94* | 101
SMILES | hiPSC survival | SENP1 inh | FAS-TE inh | ABCB6 inh 2
CC(C)c1ccc(C2NC(=S)NC3=C2C(=O)CCC3)cc1 (stereo not drawn) | 0 | 0 | -9 | 69*
Cc1ccc(S(=O)(=O)N2C(=O)CCC2C(=O)O/N=C(\N)c2ccc([N+](=O)[O-])cc2)cc1 (stereo not drawn) | 0 | 2 | 18 | 92
CC(=O)N1c2ccc(S(=O)(=O)N3CCCCC3)cc2CC1C(=O)NCc1cccc(Cl)c1 (stereo not drawn) | 0 | -1 | 8 | 97
COc1ccc(N2C(=O)CC(Sc3nccc(C)n3)C2=O)c(OC)c1 (stereo not drawn) | 28* | 1 | -7 | 96
O=C(N1CCCCC1)N1CCN(S(=O)(=O)c2ccccc2)CC1 | 0 | 1 | -3 | 103
COc1ccc(/C=C2\SC(=O)NC2=S)cc1OC | 1 | 32* | -12 | 102
O=[N+]([O-])c1ccc(Cl)cc1Sc1nc2ccccc2o1 | -1 | 4 | 35 | 98
CN(C)c1ccc(/C=C2/NC(=O)NC2=O)cc1 | -2 | -52 | -6 | 101
C[C@@H]1CN([C@@H](C)CO)S(=O)(=O)c2ccc(C#CC(C)(C)O)cc2O[C@H]1CN(C)C(=O)C1CCCCC1 | 0 | 3 | 1 | 98
Cc1ccc(Cn2c(=N)n(CC(=O)c3ccccc3)c3ccccc32)cc1 | -4 | 2 | 64* | 90
COc1ccc(/C=C(/NC(=O)c2ccc(Br)cc2)C(=O)N2CCOCC2)cc1 | 0 | -1 | -4 | 90
Cc1cc(N2CCN(C(c3ccccc3)c3ccccc3)CC2)n2ncnc2n1 | 1 | 0 | 54* | 88
C[C@H](CO)N1C[C@H](C)[C@@H](CN(C)S(=O)(=O)c2cccs2)Oc2ccc(NC(=O)Nc3ccc4c(c3)OCO4)cc2C1=O | 0 | 2 | 4 | 97
COc1ccc(NC(=O)c2ccc(NC(=O)CSc3nc(N)cc(=O)[nH]3)cc2)cc1 | 0 | 3 | -3 | 87
CCCOc1ccc(CNC(=S)N/N=C/c2ccc([N+](=O)[O-])cc2)cc1 | 1 | 14 | 27 | 62*
O=C1C(=NO)CC(c2ccccc2)N1c1ccccc1 (stereo not drawn) | 3 | 3 | -12 | 98
CN=C1SC(CC(=O)Nc2c(C)cccc2C)C(=O)N1/N=C/c1cccs1 (stereo not drawn) | -1 | 5 | -4 | 101
Cn1cnc([N+](=O)[O-])c1S(=O)(=O)Oc1ccc(Cl)cc1 | -4 | 1 | 52* | 107
O=C(CN1C(=O)c2ccccc2C1=O)N1CCN(C2c3ccccc3-c3ccccc32)CC1 | 1 | -1 | 56* | 102
COc1cc2ccccc2cc1C(=O)NCC(c1cccs1)N(C)C (stereo not drawn) | -1 | 1 | 2 | 97
CCOc1cnn(-c2ccccc2)c(=O)c1Cl | 58* | 1 | -3 | 99
CC(C)(C)OC(=O)CNC(=O)c1[nH]cnc1C(=O)NCCCCCNC(=O)OC(C)(C)C | -1 | 2 | -4 | 74*
O=C1c2ccccc2C(=O)c2cc(N3CCCCC3)ccc21 | -3 | 95* | 15 | 881
CC1CCN(C(=O)c2[nH]cnc2C(=O)NCC(=O)OC(C)(C)C)CC1 | 26* | 1 | -6 | 98
O=C1/C(=C\c2ccc(O)cc2)SC(=S)N1/N=C/c1ccc(O)cc1 | 0 | 77* | -24 | 108
CC(C)(C)N1C(=O)[C@H]2[C@@H](c3ccc(Br)cc3)N3C(=O)N(c4ccccc4)C(=O)[C@@]3(C)[C@H]2C1=O | 2 | 2 | 8 | 97
COc1cc(OC)c(C2C(C#N)=C(C)NC(C)=C2C#N)c(C(=O)O)c1 | 1 | 0 | -6 | 97
CCSc1cnn(-c2ccccc2)c(=O)c1Cl | 37* | -1 | -4 | 98
